ChEMBL document CHEMBL4513216, “Probing the Open Global Health Chemical Diversity Library for Multistage-Active Starting Points for Next-Generation Antimalarials” (ACS Infect Dis, 2020)

Experiment: Toxicity liver stage against HepG2, at 10uM
Assay type: cell-based
Design: test concentration 10 uM, cell line HepG2-A16-CD81EGFP
Settings: human, HepG2-A16-CD81EGFP cells; read-out: INHIBITION
How it was run: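 Uninfected HepG2-A16-CD81EGFP cells, 3 × 10^3 per well, 1536-well, plated on prespotted compound at 10 μM final, parasite-free screening media added to match infected plates; puromycin 10 μM positive, DMSO 0.5% negative; run in parallel with 48 h PbLuc assay at 37 °C, 5% CO2; viability by CellTiter-Glo luminescence, normalized to controls.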

SMILES	cytotoxicity at 10 µM
O=C(CCc1ccccc1)NC1CCC2(CCC(=O)N2)CC1 (stereo not given)	1.35%
Cn1nnc2c1CCN(Cc1ccncc1)C2COCc1ccccc1 (stereo not given)	-134%
Cc1ccc(S(=O)(=O)NCC(C)(C)N)c(F)c1	7.42%
CNCC(=O)N1CCC(c2ccnc(Nc3ccc(C)cn3)n2)C1 (stereo not given)	-2.29%
O=C(Cn1c(C(F)F)cc2cccnc21)NC1CCCC1	-22.2%
CN(Cc1ccc(F)cc1)[C@@H]1CN(C(=O)c2cccs2)C[C@H]1O	3.92%
CC(c1ccc(S(N)(=O)=O)cc1)N(C)C(=O)c1ccccc1I (stereo not given)	-0.629%
COCC(=O)N1CC(c2ccnc(Nc3ccc(C)cn3)n2)C1	-30.9%
CCN(CC)S(=O)(=O)N(Cc1cccc(C)c1)Cc1ccccn1	-4.88%
Clc1cnc(NCc2ccccc2N2CCOCC2)nc1	-0.234%
Cc1ccsc1C(CNC(=O)c1cc(=O)c2ccccc2[nH]1)N(C)C (stereo not given)	-2.89%
CN1CCN(c2ncc3c(=O)n(Cc4ccco4)ccc3n2)CC1	-15.1%
COc1ccccc1CC(=O)N1CCN(Cc2ccco2)C[C@@H]1C	2.08%
O=C(CN1CCCCCC1)N1CCc2nnc(C3CCCNC3)n2CC1 (stereo not given)	-5.56%
CN1CCN(c2nc(O)cc(Cc3ccccc3F)n2)CC1	-5.08%
CCCc1cc(=O)[nH]c(-n2nc(-c3cccs3)cc2N)n1	11.2%
Cc1cccc(N2CCC(N3CCC4(CN(C)C(=O)O4)C3)CC2)c1C (stereo not given)	-11.8%
CN(Cc1nc(-c2cccnc2)no1)C(=O)c1cnc2n1CCCC2	6.32%
Cc1cccc(CN2C[C@@H]3CN(C(=O)c4ccsc4)C[C@@H]3C2=O)c1	-18.8%
COCc1ccc(CNC(=O)CN2CCc3ccccc32)cc1	6.68%
Cc1cc(C)n(C2CN(CC(O)c3ccc(F)cc3)C2)n1 (stereo not given)	-13%
Cc1ccc(CNC(=O)CN2CCN(CC(O)C3CC3)CC2)cc1 (stereo not given)	4.91%
CCOCC(=O)N1C[C@@H]2CCN(c3cnccn3)C[C@@H]2C1	1.2%
OC(CN1CCC(CNCc2ccccn2)CC1)c1ccccc1 (stereo not given)	-2.15%
Cc1nnc(SCC(=O)NCc2ccc3c(c2)CCC(=O)N3)s1	-5.03%
CN(Cc1nc(-c2ccccc2)no1)Cc1cnc(N2CCOCC2)s1	-1.48%
O=S(=O)(c1ccccc1F)N1CCCC(c2nccs2)C1 (stereo not given)	-11%
CC(C)c1nnc(CNC2CCCN(Cc3noc(C4CC4)n3)C2)o1 (stereo not given)	-5.62%

SMILES	cytotoxicity at 10 µM
CCc1nccc(CN2CCCC(CNC(=O)c3ccccn3)C2)n1 (stereo not given)	4.63%
O=c1oc(-c2ccc(F)cc2)nn1CC1CCOC1 (stereo not given)	5.53%
CC(C(=O)NCc1ccc(N2CCNC(=O)C2)cc1)c1cccs1 (stereo not given)	-4.43%
CCc1ccc2nc(C)cc(C(=O)NC3CCNC3=O)c2c1 (stereo not given)	-4.65%
Cc1ccccc1S(=O)(=O)CCOC(C)C	0.456%
O=C(NCC1(COc2cnccn2)C[C@@H](O)[C@@H](O)C1)C1CC1 (stereo not given in full)	7.92%
CCN1CC2(CCCCN2C(=O)C2CCCCC2)CC1=O (stereo not given)	18.3%
CC(C)(CO)NCc1nn(Cc2ccccc2)nc1-c1ccccc1	-6.69%
Cc1ccsc1C(=O)N1Cc2ccccc2C2(CCN(C)CC2)C1	2.6%
COCCOCC1(CNCc2ccc(F)cc2)C[C@@H](O)[C@@H](O)C1 (stereo not given in full)	-3.1%
c1cnnc(NCC2CN(Cc3cccc4c3OCCO4)CCO2)c1 (stereo not given)	-9.93%
O=C(c1cscn1)N1CCC2(CCN(Cc3nccs3)C2)CC1	1.8%
Cc1nnsc1CN1C[C@H]2CC[C@@H](C1)N(Cc1ccccc1)C2	9.47%
Cc1[nH]c2ccccc2c1-c1ccnc(N[C@@H](CO)C(C)C)n1	-4.19%
O=C(NC1CCS(=O)(=O)C1)c1cc(Sc2ncccn2)ccn1 (stereo not given)	12%
CCN(CC)[C@@H]1CN(C(=O)c2ccnnc2)[C@@H]2CCCO[C@H]12	-146%
CCN(CC)c1ccc(CNS(=O)(=O)C2CCOCC2)cc1F	-13.4%
Cc1ncnc2c1CCN(Cc1ccc3c(c1)OCO3)CC2	-9.23%
CNS(=O)(=O)CCCN1CCCCCC1c1ccc(C)o1 (stereo not given)	-7.58%
COc1ccccc1-c1cc(NC(=O)CCC2CCCO2)[nH]n1 (stereo not given)	-0.394%
O=C(c1cncs1)N1CCc2[nH]nc(Nc3ccccc3)c2C1	8.26%
CC(=O)N1CCN(C2CCCCc3ccccc32)CC1 (stereo not given)	-46.3%
O=C(O)c1cc(-n2cc3c(n2)CCC3)cc(S(=O)(=O)N2CCOCC2)c1	-7.95%
Cc1ccc(C(=O)N2CCC(O)(CN3CCc4ccccc4C3)C2)s1 (stereo not given)	-1.61%
O=C(CCN1CCCCO1)N1CCC(CO)(Cc2ccccc2)CC1	7.26%
CCC(=O)NC1CCCN(Cc2ccc(NC(C)=O)cc2)C1 (stereo not given)	-47.9%
Cc1ccoc1C(=O)N1CCOCC2(CCN(c3ncccn3)C2)C1 (stereo not given)	-7.23%
